Data taken from ChEMBL document CHEMBL1140445, “Design, synthesis, and preliminary pharmacological evaluation of a set of small molecules that directly activate gi proteins” (J Med Chem, 2005).

Experiments:
Assay type in all cases: functional
[1] = target: T1, Guanine nucleotide-binding protein G(i) subunit alpha-1 (Homo sapiens, UniProt P63096); experiment: Concentration required to stimulate binding of [35S]GTP-gamma-S, with G alpha i1
In short: (§1)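 His-tagged recombinant Gαi subunits were expressed in E. coli BL21/DE3 and purified by IMAC. 3 pmol of subunit, native or in lipid vesicles, was incubated 30 min at 30 °C with 0.1 μM [35S]GTPγS in 50 mM Hepes-NaOH, 1 mM EDTA, 1 mM DTT and 100 μM MgSO4. The reaction was stopped with ice-cold buffer and filtered on cellulose nitrate. EC50 came from 1×10^-7 to 1×10^-4 M (eight concentrations).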

[2] = target: T2, Guanine nucleotide-binding protein G(i) subunit alpha-3 (Homo sapiens, UniProt P08754); experiment: Concentration required to stimulate binding of [35S]GTP-gamma-S, with G alpha i3; in short: as §1
T2 sequence (P08754 whole entry): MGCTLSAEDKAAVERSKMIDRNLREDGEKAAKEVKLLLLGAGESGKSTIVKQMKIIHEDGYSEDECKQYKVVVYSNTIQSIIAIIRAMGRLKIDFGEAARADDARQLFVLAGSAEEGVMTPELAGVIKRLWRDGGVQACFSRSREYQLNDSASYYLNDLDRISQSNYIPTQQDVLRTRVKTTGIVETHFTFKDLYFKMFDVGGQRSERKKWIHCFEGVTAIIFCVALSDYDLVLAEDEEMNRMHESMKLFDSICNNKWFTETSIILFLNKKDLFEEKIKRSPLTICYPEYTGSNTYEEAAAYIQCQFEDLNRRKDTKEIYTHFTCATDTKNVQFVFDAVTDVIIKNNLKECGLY

[3] = target: T3, Guanine nucleotide-binding protein G(o) subunit alpha (Homo sapiens, UniProt P09471); experiment: Concentration required to stimulate binding of [35S]GTP-gamma-S, with G alpha o1
In short: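 Gαo: His-tagged recombinant subunit from E. coli BL21/DE3, IMAC-purified. 3 pmol, native or vesicle-reconstituted, incubated 30 min at 20 °C with 0.1 μM [35S]GTPγS in Hepes-NaOH/EDTA/DTT/100 μM MgSO4 mix. The reaction was stopped with ice-cold Tris/MgCl2/NaCl buffer, filtered on cellulose nitrate and washed. EC50 was derived from eight concentrations spanning 1×10^-7 to 1×10^-4 M.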
Target sequence in this assay (P09471 whole entry): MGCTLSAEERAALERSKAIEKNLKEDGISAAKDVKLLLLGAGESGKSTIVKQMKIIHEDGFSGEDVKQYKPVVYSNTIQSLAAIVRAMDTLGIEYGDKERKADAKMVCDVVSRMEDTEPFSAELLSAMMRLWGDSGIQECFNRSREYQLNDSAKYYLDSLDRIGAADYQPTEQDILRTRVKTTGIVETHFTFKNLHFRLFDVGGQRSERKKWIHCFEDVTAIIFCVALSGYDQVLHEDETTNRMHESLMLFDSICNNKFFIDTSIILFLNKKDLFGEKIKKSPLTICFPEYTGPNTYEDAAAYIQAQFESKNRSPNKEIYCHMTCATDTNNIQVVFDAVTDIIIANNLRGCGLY

[4] = target: T1, Guanine nucleotide-binding protein G(i) subunit alpha-1; experiment: Percent stimulation of [35S]GTP-gamma-S, binding to G alpha i1 at 5E-5 M of basal for 30 minutes
In short: (§2)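 Recombinant His-tagged Gαi subunit (3 pmol, native or in lipid vesicles) was incubated with compound at 5×10^-5 M and 0.1 μM [35S]GTPγS, 30 min at 30 °C, in 50 mM Hepes-NaOH, 1 mM EDTA, 1 mM DTT, 100 μM MgSO4. Filter-bound GTPγS after ice-cold stop and cellulose-nitrate filtration is expressed as percent of basal.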

[5] = target: T2, Guanine nucleotide-binding protein G(i) subunit alpha-3; experiment: Percent stimulation of [35S]GTP-gamma-S, binding to G alpha i3 at 5E-5 M of basal for 30 minutes; in short: as §2
[6] = target: T3, Guanine nucleotide-binding protein G(o) subunit alpha; experiment: Percent stimulation of [35S]GTP-gamma-S, binding to G alpha o1 at 5E-5 M of basal for 30 minutes
In short: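 With Gαo (3 pmol recombinant His-tagged subunit, native or vesicle-reconstituted), binding of 0.1 μM [35S]GTPγS was measured during 30 min at 20 °C with compound at 5×10^-5 M, in Hepes-NaOH buffer with EDTA, DTT and 100 μM MgSO4. Samples were filtered on cellulose nitrate, and the value is percent of basal binding.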
Target sequence in this assay (P09471 2-354 limits assumed): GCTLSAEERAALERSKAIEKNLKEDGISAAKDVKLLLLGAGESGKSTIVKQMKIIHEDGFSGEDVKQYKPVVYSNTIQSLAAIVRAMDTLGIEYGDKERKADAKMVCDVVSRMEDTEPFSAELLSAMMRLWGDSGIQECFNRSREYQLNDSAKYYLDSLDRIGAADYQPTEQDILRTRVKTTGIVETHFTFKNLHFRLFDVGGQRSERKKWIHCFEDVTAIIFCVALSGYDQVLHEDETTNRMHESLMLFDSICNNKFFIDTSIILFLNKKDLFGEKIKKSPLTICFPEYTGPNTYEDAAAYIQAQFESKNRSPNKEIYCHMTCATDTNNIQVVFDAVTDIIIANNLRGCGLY

[7] = target: T2, Guanine nucleotide-binding protein G(i) subunit alpha-3; experiment: Percent stimulation of [35S]GTP-gamma-S, binding to G alpha i3 at 3E-5 M of basal for 30 minutes

T1 sequence (P63096 whole entry): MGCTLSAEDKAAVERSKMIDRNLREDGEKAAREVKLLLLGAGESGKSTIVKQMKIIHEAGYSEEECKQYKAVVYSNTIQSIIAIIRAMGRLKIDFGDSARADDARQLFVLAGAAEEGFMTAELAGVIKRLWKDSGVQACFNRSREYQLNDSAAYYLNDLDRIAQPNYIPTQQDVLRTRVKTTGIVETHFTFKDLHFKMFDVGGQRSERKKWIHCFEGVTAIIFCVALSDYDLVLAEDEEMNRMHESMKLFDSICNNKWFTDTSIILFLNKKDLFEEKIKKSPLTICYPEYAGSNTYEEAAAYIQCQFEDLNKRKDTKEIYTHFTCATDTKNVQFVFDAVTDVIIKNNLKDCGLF

| Compound | EC50 [1] | EC50 [2] | EC50 [3] | Stimulation [4] | Stimulation [5] | Stimulation [6] | Stimulation [7] |
| --- | --- | --- | --- | --- | --- | --- | --- |
| CCCCCCCCCCCCCCC(=O)N1CCC(CCC2CCNCC2)CC1 | 6.6 µM | 6.3 µM | 6.1 µM | 845% | 1090% | 724% | – |
| CCCCCCCCCCCCCCCCC(=O)N1CCC(C2CCN(C)CC2)CC1 | 23 µM | 23.3 µM | 21.4 µM | 232% | 181% | 472% | – |
| CCCCCCCCCCCCCCCNC(=O)C1CCNCC1 | 6.4 µM | 5.9 µM | 8.2 µM | 973% | 986% | 2270% | – |
| CCCCCCCCCCCCCNC1CCNCC1 | 36.4 µM | 18.8 µM | 25.5 µM | 1480% | 2000% | 2350% | – |
| CCCCCCCCCCCCCCCNN1CCNCC1 | 15.9 µM | 19 µM | 6.1 µM | 5060% | – | 5580% | 5720% |
| CCCCCCCCCCCCC(=O)N1CCC(C2CCNCC2)CC1 | 17.6 µM | 12.1 µM | 18.1 µM | 950% | 1180% | 1500% | – |
| CCCCCCCCCCCCCCCN1CCC(N)CC1 | 22.1 µM | 27.6 µM | 23 µM | 3350% | 3780% | 6890% | – |
| CCCCCCCCCCCCCCCCC(=O)N1CCC(C2CCNCC2)CC1 | 25.4 µM | 24.4 µM | 22.6 µM | 612% | 424% | 920% | – |
| CCCCCCCCCCCCCCCN1CCC(C2CCN(C)CC2)CC1 | – | – | – | 97% | 80% | 93% | – |
| CCCCCCCCCCCCCCCNC(=O)C1CCN(CCNC=O)CC1 | 8.6 µM | 9.3 µM | 5.5 µM | 3290% | 3240% | 3600% | – |
| CCCCCCCCCCCCCCC(=O)N1CCN(N)CC1 | 28.6 µM | 24.6 µM | 374 µM | 173% | 211% | 194% | – |
| CCCCCCCCCCCCCCCNC1CCNCC1 | 11.8 µM | 11.2 µM | 13.3 µM | 3370% | 3440% | 3830% | – |
| CCCCCCCCCCCCCCCN1CCC(CCC2CCN(C)CC2)CC1 | – | – | – | 86% | 102% | 132% | – |
| CCCCCCCCCCCCCCCNC(=O)C1CCN(CCN)CC1 | 18.4 µM | 19 µM | 16.9 µM | 2630% | 2720% | 3350% | – |
| CCCCCCCCCCCCCN1CCC(C2CCNCC2)CC1 | 21.1 µM | 21.2 µM | 27.1 µM | 755% | 406% | 913% | – |
| CCCCCCCCCCCCCCC(=O)N1CCC(C2CCNCC2)CC1 | 8.6 µM | 9.3 µM | 5.6 µM | 1540% | 1560% | 2390% | – |
| CCCCCCCCCCCCCCC[N+]1(C)CCC(C2CCNCC2)CC1 (stereo not given) | 14.7 µM | 16 µM | 10.1 µM | 1580% | 1630% | 2090% | – |

| Compound | EC50 [1] | EC50 [2] | EC50 [3] | Stimulation [4] | Stimulation [5] | Stimulation [6] | Stimulation [7] |
| --- | --- | --- | --- | --- | --- | --- | --- |
| CCCCCCCCCCCCCCCCCN1CCC(C2CCNCC2)CC1 | 35.7 µM | 41.5 µM | 13.4 µM | 5690% | 5660% | 3480% | – |
| CCCCCCCCCCCCCCC(=O)N1CCC(CCC2CCN(C)CC2)CC1 | 20.1 µM | 6.1 µM | 12.5 µM | 577% | 815% | 742% | – |
| CCCCCCCCCCCCCCCCCN1CCC(C2CCN(C)CC2)CC1 | – | – | – | 81% | 97% | 99% | – |
| COc1ccccc1CN1CCC(C2CCNCC2)CC1 | – | 38.8 µM | – | 60% | 391% | 129% | – |
| CCCCCCCCCCCCCCC(=O)NC1CCNCC1 | 50.2 µM | 34.3 µM | 22.7 µM | 1270% | 1290% | 1370% | – |
| CCCCCCCCCCCCNC(=O)C(N)CCCCN (stereo not given) | 47.9 µM | 43.9 µM | 28.8 µM | 900% | 1030% | 2510% | – |
| CCCCCCCCCCCCCCCNCC1CCNCC1 | 10.6 µM | 11.4 µM | 12.4 µM | 2460% | 1930% | 4160% | – |
| CCCCCCCCCCCCCCCN1CCC(CCC2CCNCC2)CC1 | 451 µM | 8050 µM | 10.5 µM | 2460% | 2400% | 5010% | – |
| CCCCCCCCCCCCCCCNCC1CCN(CCN)CC1 | 17.8 µM | 23 µM | 24.3 µM | 825% | 815% | 942% | – |
| CCCCCCCCCCCCCCCN1CCC(C2CCNCC2)CC1 | 19.1 µM | 18.7 µM | 6.2 µM | 1510% | 1640% | 1810% | – |
| CCCCCCCCCCCCCCC(=O)N1CCC(N)CC1 | 25.5 µM | 25.1 µM | 25.8 µM | 1050% | 1070% | 1280% | – |
| CCCCCCCCCCCCCCCN1CCC(NC2CCNCC2)CC1 | 32.4 µM | 14.4 µM | 13.5 µM | 1540% | 2280% | 3040% | – |
| CCCCCCCCCCCCCCC(=O)NN1CCNCC1 | 38.5 µM | 24.9 µM | 23.4 µM | 2320% | 3690% | 4640% | – |
| CCCCCCCCCCCCCCC(=O)N1CCC(C2CCN(C)CC2)CC1 | 6 µM | 17.9 µM | 34.9 µM | 392% | 265% | 531% | – |
| CCCCCCCCCCCCCCCN1CCN(N)CC1 | 6.5 µM | 6.5 µM | 3.7 µM | 2330% | 2820% | 2870% | – |
| CCCCCCCCCCCCCN1CCC(C2CCN(C)CC2)CC1 | 18.7 µM | 18.9 µM | 19.3 µM | 704% | 435% | 420% | – |
| CCCCCCCCCCCCC(=O)N1CCC(C2CCN(C)CC2)CC1 | – | – | – | 84% | 75% | 126% | – |
